Calls of active or inactive are those of the source.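 Rule for the calls: active = inhibition of at least 50% against any of four protein arginine deiminase enzymes; inactive = the rest.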
What was measured:
Assay in all cases: PAD1-4 inhibition by competitive ABPP, late-stage follow-up, orthogonal assay for PAD4 inhibitor project, biochemical, fluorescence, gel-based ABPP, HTS hits (AID 588487)
[1] = target: Protein-arginine deiminase type-1 (Homo sapiens) (UniProt Q9ULC6); settings: recombinant PAD1-4, gel-based ABPP, RFA probe fluorescence; PAD1; at 10 µM; hits give high values
How it was run: (§1)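 Assay system: recombinant PAD1, PAD2, PAD3 or PAD4 / Probe or stimulus: RFA fluorescent probe at 1 µM / Doses: single compound dose of 10 µM, DMSO vehicle / Timing: 15 min compound pre-incubation plus 30 min probe step, 37 °C / Technique: in-gel fluorescence scan of probe-labeled PAD band after SDS-PAGE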

[2] = target: Protein-arginine deiminase type-2 (Homo sapiens) (UniProt Q9Y2J8); settings: recombinant PAD1-4, gel-based ABPP, RFA probe fluorescence; PAD2; at 10 µM; hits give high values
How it was run: as §1

[3] = target: Protein-arginine deiminase type-3 (Homo sapiens) (UniProt Q9ULW8); settings: recombinant PAD1-4, gel-based ABPP, RFA probe fluorescence; PAD3; at 10 µM; hits give high values
How it was run: as §1

[4] = target: Protein-arginine deiminase type-4 (Homo sapiens) (UniProt Q9UM07); settings: recombinant PAD1-4, gel-based ABPP, RFA probe fluorescence; PAD4; at 10 µM; hits give high values
How it was run: as §1

Protein-arginine deiminase type-1 (Homo sapiens), sequence (Q9ULC6 whole entry, looked up): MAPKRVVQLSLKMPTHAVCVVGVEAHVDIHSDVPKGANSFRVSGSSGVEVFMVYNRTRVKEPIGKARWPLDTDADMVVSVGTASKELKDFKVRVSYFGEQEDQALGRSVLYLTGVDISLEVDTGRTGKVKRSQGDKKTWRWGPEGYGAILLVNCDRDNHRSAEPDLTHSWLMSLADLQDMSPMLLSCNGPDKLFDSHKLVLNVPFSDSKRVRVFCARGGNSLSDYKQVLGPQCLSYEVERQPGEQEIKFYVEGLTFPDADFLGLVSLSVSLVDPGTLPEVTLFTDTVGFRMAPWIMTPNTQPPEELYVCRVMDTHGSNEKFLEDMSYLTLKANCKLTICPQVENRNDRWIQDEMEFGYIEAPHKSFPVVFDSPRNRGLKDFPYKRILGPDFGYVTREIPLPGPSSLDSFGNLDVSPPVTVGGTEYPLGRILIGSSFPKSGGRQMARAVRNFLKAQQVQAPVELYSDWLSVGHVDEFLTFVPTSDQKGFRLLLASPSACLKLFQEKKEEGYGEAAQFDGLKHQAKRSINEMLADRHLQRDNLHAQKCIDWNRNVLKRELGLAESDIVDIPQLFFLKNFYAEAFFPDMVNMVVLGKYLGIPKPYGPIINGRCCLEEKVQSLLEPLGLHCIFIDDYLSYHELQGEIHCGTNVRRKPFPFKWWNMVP
Protein-arginine deiminase type-2 (Homo sapiens), sequence (Q9Y2J8 whole entry, looked up): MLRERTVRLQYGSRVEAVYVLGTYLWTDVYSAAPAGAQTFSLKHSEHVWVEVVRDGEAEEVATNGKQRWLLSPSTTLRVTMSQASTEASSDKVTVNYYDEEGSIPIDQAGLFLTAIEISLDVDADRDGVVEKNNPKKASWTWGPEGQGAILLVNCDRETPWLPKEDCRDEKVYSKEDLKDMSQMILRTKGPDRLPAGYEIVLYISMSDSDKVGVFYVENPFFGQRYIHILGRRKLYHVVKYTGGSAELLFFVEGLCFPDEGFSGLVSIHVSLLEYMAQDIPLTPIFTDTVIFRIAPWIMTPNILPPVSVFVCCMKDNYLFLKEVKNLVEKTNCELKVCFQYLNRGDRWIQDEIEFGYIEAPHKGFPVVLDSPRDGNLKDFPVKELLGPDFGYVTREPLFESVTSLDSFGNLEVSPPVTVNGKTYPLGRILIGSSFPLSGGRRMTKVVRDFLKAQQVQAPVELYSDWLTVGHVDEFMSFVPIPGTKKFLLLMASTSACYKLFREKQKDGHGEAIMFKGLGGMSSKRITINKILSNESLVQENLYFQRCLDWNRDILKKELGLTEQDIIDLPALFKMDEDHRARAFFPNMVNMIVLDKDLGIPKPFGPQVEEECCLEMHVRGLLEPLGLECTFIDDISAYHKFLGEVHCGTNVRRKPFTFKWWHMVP
Protein-arginine deiminase type-4 (Homo sapiens), sequence (Q9UM07 whole entry, looked up): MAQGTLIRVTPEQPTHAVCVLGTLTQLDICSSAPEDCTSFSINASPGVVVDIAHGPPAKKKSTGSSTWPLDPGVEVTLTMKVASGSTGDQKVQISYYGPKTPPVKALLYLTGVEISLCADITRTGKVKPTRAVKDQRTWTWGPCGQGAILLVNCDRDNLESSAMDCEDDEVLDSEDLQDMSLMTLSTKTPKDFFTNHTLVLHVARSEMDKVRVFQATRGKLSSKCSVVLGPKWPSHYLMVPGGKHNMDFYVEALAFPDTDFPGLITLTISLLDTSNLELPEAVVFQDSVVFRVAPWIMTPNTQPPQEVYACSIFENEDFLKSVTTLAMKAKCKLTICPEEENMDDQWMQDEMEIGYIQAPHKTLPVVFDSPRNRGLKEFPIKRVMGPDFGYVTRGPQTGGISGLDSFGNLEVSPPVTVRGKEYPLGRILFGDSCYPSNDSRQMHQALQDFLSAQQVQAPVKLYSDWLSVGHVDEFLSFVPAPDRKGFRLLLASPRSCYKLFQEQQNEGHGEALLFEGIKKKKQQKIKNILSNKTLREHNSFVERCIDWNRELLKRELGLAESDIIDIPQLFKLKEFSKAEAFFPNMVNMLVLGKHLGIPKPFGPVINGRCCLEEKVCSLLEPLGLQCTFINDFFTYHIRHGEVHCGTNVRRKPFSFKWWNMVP
Protein-arginine deiminase type-3 (Homo sapiens), sequence (Q9ULW8 whole entry, looked up): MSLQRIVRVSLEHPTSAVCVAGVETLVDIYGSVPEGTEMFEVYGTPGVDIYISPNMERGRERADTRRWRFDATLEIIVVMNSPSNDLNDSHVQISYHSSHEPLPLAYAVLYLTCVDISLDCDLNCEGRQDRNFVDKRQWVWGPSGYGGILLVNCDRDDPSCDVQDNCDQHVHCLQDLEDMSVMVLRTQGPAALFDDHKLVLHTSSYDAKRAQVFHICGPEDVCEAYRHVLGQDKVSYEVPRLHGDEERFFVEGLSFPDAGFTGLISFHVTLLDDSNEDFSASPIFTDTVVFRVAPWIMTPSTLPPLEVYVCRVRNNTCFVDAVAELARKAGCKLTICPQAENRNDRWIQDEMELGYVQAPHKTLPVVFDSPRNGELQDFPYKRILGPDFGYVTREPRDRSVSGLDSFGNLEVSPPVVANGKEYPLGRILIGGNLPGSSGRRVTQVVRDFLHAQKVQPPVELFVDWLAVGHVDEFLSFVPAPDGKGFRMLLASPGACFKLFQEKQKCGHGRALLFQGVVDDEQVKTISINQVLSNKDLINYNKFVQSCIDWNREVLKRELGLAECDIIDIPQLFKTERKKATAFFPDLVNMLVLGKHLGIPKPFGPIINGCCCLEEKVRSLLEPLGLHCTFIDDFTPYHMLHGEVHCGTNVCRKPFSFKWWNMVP

SMILES | inhibition [1] | inhibition [2] | inhibition [3] | inhibition [4]
S=C(NCc1ccco1)Nc1cccc(Cl)c1 | 46% (inactive) | 25% (inactive) | 43% (inactive) | 1% (inactive)
Cn1c(SCC(=O)N/N=C/C=C/c2ccco2)nc2ccccc21 | 14% (inactive) | 41% (inactive) | -13% (inactive) | 38% (inactive)
COc1cccc(NC(=O)CN(C)C(=O)C23CC4CC(CC(Cl)(C4)C2)C3)c1 | 13% (inactive) | 17% (inactive) | 13% (inactive) | 60%
COc1cccc(NC(=O)C2c3cc(OC)c(OC)cc3C(=O)N(C)C2c2cccnc2)c1 (stereo unspecified) | 15% (inactive) | 22% (inactive) | 26% (inactive) | 61%
COc1cccc2cc(C(=O)NC3CC(C)(C)NC(C)(C)C3)c(=O)oc12 | 15% (inactive) | 7% (inactive) | 66% | 31% (inactive)
COc1ccc(CCNC(=O)COC(=O)c2ccc(C)s2)cc1 | -2% (inactive) | 40% (inactive) | -38% (inactive) | 72%
CN(C)C(CNC(=O)c1cc2ccccc2o1)c1ccco1 (stereo unspecified) | 11% (inactive) | 46% (inactive) | 35% (inactive) | 24% (inactive)
COc1ccc(S(=O)(=O)Nc2ccccc2C)cc1 | 23% (inactive) | 57% | -13% (inactive) | 57%
O=C(NCC1CCCO1)c1cc2c([nH]c3ccccc32)c(-c2ccc(F)cc2)n1 (stereo unspecified) | 36% (inactive) | 13% (inactive) | -27% (inactive) | 78%
O=C1CC(c2cccnc2)=NN1c1ccccc1 | 37% (inactive) | 34% (inactive) | 34% (inactive) | 4% (inactive)
COc1ccc(-c2cc(=O)[nH][nH]2)cc1 | 58% | 53% | 32% (inactive) | 35% (inactive)
Cc1cc2ncn(-c3ncccc3[N+](=O)[O-])c2cc1C | 46% (inactive) | 25% (inactive) | -25% (inactive) | 29% (inactive)
CC(=O)Nc1c2c3c(cccc3n(C)c1=O)C(=O)c1ccccc1-2 | -5% (inactive) | 37% (inactive) | 32% (inactive) | 28% (inactive)
CCOC(=O)N1CCC(c2cc(=O)n(-c3ccccc3)[nH]2)CC1 | 43% (inactive) | 14% (inactive) | 32% (inactive) | 30% (inactive)
Cc1cc(C)c(C#N)c(Sc2ccccc2N)n1 | 36% (inactive) | 38% (inactive) | 5% (inactive) | 6% (inactive)
O=C(O)CCC(=O)Nc1ccc(SSc2ccc(NC(=O)CCC(=O)O)cc2)cc1 | 35% (inactive) | 40% (inactive) | 34% (inactive) | 45% (inactive)
CCN(Cc1ccc2c(c1)OCCO2)C(=O)CSc1nc(C)nc2sc(C)c(C)c12 | 43% (inactive) | 24% (inactive) | 24% (inactive) | -38% (inactive)
O=[N+]([O-])c1ccc2nc(-c3ccccc3)n(OCc3ccc(Cl)cc3)c2c1 | 3% (inactive) | 36% (inactive) | 36% (inactive) | -3% (inactive)
CS(=O)(=O)c1ccc(N)c(SSc2cc(S(C)(=O)=O)ccc2N)c1 | 27% (inactive) | 14% (inactive) | 35% (inactive) | -7% (inactive)
CN(C)CCCNc1cn[nH]c(=O)c1Cl | 33% (inactive) | 61% | -58% (inactive) | 41% (inactive)
COc1ccc(-c2noc3c2-c2nc(-c4ccc(Br)cc4)sc2CC3)cc1 | 33% (inactive) | 32% (inactive) | -23% (inactive) | 47% (inactive)
CCN(CC)S(=O)(=O)c1ccc(C)c(NS(=O)(=O)c2cc(/C=C/C(=O)O)cc(OC)c2OC)c1 | 9% (inactive) | 40% (inactive) | 33% (inactive) | 40% (inactive)

SMILES | inhibition [1] | inhibition [2] | inhibition [3] | inhibition [4]
CCOc1nc(Nc2ccc(OC)cc2OC)nc(OCC)n1 | 37% (inactive) | 62% | 46% (inactive) | 20% (inactive)
CC(NC(=O)Nc1ccc(O)cc1)(C(F)(F)F)C(F)(F)F | 29% (inactive) | 31% (inactive) | -29% (inactive) | 60%
Cc1cc(C)cc(NC(=S)/C(=C(\[O-])c2ccc(Cl)s2)[n+]2cccc(C)c2)c1 | -1% (inactive) | 50% | 28% (inactive) | -8% (inactive)
Cc1nn(-c2cccc(Cl)c2)c2c1C(c1cccnc1)C(C#N)=C(N)O2 (stereo unspecified) | 74% | 28% (inactive) | -34% (inactive) | 53%
O=C(CN1CCCCCC1)Nc1ccc(Br)cc1Br | 41% (inactive) | -16% (inactive) | 31% (inactive) | -53% (inactive)
COc1ccc(-c2nc(C(=O)NCCCN3CCOCC3)cc3c2[nH]c2ccccc23)cc1OC | 30% (inactive) | 18% (inactive) | -12% (inactive) | 10% (inactive)
CCC(=O)Oc1ccc(C(=O)Nc2cccc(C(=O)NC(C)(C)C)c2)cc1 | 34% (inactive) | 29% (inactive) | 40% (inactive) | 4% (inactive)
CCNC(=S)NNC(=O)c1csc(C)c1 | 2% (inactive) | -19% (inactive) | 14% (inactive) | 25% (inactive)
Cc1nn(-c2ccccc2)c(C)c1NC(=O)COc1ccc(Cl)cc1Cl | 2% (inactive) | 29% (inactive) | 57% | 12% (inactive)
N#CCCN(C(=O)Cn1nc(C(=O)O)c2ccccc2c1=O)c1ccccc1 | 53% | 21% (inactive) | 29% (inactive) | -23% (inactive)
O=c1cc(-c2cccc([N+](=O)[O-])c2)[nH][nH]1 | 24% (inactive) | 18% (inactive) | 5% (inactive) | 29% (inactive)
Cn1c(=O)c2c(ncn2CC(=O)Nc2nc(-c3ccccc3Cl)cs2)n(C)c1=O | 0% (inactive) | 25% (inactive) | -19% (inactive) | 80%
Cn1c(SCC(=O)Nc2ccc(Br)cn2)nnc1C1CC1 | 17% (inactive) | 19% (inactive) | -19% (inactive) | 15% (inactive)
COc1ccc(/C=N/Nc2nncn2N)cc1Br | 30% (inactive) | 44% (inactive) | -24% (inactive) | 55%
O=C(O)c1ccc(S(=O)(=O)c2ccc3c(c2)C(=O)N(c2ccc(O)cc2)C3=O)cc1 | 18% (inactive) | 32% (inactive) | 34% (inactive) | -3% (inactive)
COc1ccc(CCNC(=O)c2c[nH]c3ccc(F)cc3c2=O)cc1OC | -15% (inactive) | 35% (inactive) | 23% (inactive) | 33% (inactive)
COc1ccc(-c2cc(=O)n(CCC#N)[nH]2)cc1 | 17% (inactive) | 17% (inactive) | 35% (inactive) | 32% (inactive)
COc1cccc(C2=CC(c3ccc(OC)c(OC)c3)NC(=S)N2)c1 (stereo unspecified) | -9% (inactive) | 14% (inactive) | -3% (inactive) | -9% (inactive)
O=c1cc(-c2ccc(F)cc2)[nH][nH]1 | 33% (inactive) | 28% (inactive) | 1% (inactive) | 37% (inactive)
Cc1cc(N(C)NC(=S)Nc2ccccc2)nc(C)n1 | 32% (inactive) | 58% | 38% (inactive) | 5% (inactive)
COc1ccc(/C=C2/C(=O)N(c3ccccc3)N=C2C)cc1 | 20% (inactive) | 47% (inactive) | 35% (inactive) | 35% (inactive)
COc1ccc(C2=CC(c3ccc(OC)c(OC)c3)NC(=S)N2)cc1 (stereo unspecified) | 37% (inactive) | -9% (inactive) | 36% (inactive) | -50% (inactive)

From PubChem BioAssay AID588487 (The Scripps Research Institute Molecular Screening Center, 2011)
